Results from different studies.
Each line is one published result; the experiments were not run side by side.
Target: Ephrin type-B receptor 4 (EPHB4, Homo sapiens, UniProt P54760)
Residues used in one study (P54760 16-987): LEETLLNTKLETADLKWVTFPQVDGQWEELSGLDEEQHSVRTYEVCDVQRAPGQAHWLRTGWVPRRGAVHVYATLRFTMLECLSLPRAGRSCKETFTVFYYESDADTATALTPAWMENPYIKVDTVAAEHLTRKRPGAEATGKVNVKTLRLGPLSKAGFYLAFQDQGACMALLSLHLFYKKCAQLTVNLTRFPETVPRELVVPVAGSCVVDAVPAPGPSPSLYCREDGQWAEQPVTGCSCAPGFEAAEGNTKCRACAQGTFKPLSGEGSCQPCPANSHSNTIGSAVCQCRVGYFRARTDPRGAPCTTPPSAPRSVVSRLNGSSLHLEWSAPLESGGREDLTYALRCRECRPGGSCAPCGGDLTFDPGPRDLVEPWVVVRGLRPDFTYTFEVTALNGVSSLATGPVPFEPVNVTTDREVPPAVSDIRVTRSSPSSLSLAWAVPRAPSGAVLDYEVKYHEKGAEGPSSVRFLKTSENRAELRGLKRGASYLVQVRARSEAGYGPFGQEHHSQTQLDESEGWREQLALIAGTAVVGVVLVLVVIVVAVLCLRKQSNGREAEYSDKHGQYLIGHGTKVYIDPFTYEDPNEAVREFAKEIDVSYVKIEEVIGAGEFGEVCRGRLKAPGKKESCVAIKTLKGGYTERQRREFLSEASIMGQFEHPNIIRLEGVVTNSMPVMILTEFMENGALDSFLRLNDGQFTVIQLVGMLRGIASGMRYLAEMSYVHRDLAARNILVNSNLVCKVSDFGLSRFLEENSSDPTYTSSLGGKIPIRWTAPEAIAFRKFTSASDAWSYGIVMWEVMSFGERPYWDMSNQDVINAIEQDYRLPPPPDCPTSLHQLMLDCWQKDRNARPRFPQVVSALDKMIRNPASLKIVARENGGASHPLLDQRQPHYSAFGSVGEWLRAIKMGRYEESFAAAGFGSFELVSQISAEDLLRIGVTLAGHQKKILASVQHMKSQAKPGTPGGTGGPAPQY

With `COc1ncccc1-c1cnn2ccc(N3CCN(C(=O)OC(C)C)CC3)nc12` the remaining binding was 100% (binding, competition with immobilised ligand; 1 µM).
With `N#CC1(c2ccccn2)CCN(Cc2cc(C(=O)O)c(=O)n3ccccc23)CC1` the remaining binding was 83% (cell-free assay, competition with immobilised ligand; 1 µM).
With `Cc1nn(C)cc1-c1nc2c(N3CCN(Cc4ccc(Cl)cc4)CC3)c(Cl)cnc2[nH]1` the remaining binding was 100% (binding, competition with immobilised ligand; 1 µM).
The remaining binding of `Cn1cncc1[C@](O)(COc1ccc(C#N)cc1-c1ccc(OC(F)(F)F)cc1)c1ccc(C#N)cc1` is reported as 98% (cell-free assay, competition with immobilised ligand; 1 µM).
`Cn1cc(-c2cc(F)cc(N3CCn4c(cc5c4CCCC5)C3=O)c2CO)cc(Nc2ccc(N3CCN(C4COC4)CC3)cn2)c1=O` has an inhibition of 8% (enzyme activity, inhibitor; 0.1 µM).
`COc1cc(Nc2ncc(F)c(Nc3ccc4c(n3)NC(=O)C(C)(C)O4)n2)cc(OC)c1OC` has an inhibition of 50% (binding, competition with immobilised ligand; 10 µM).
The inhibition of `C#Cc1n[nH]c2c(-c3cn([C@@H](C)c4ccccn4)c(=O)[nH]c3=O)cc(F)cc12` is reported as 5.5% (enzyme activity, inhibitor; 0.1 µM).
With `Cn1cc(-c2cccc(N3CCc4c(sc5c4CC(C)(C)C5)C3=O)c2CO)cc(Nc2ccncn2)c1=O` the inhibition was 0% (enzyme activity, inhibitor; 1 µM).
`C#Cc1n[nH]c2c(-c3cn([C@@H](C)c4ccccc4)c(=O)[nH]c3=O)cc(F)cc12` has an inhibition of 1.4% (enzyme activity, inhibitor; 0.1 µM).
`O=c1[nH]c2ccccc2n1C1CCN(Cc2ccc(-c3[nH]c4cc5ncnc5cc4nc3-c3ccccc3)cc2)CC1` has a remaining signal of 96.4% (cell-free assay; 0.5 µM).
